Rows were chosen to be rich in hits. Some 1.5% of all compounds tested hit in one or more screens of this group.
HCV NS3 hel inh: blocks Hepatitis C virus NS3 helicase unwinding | inhibition, % at 10.9 µM | 0.56% of 290,000 active | AID 1800 | NS3 helicase DNA unwinding, Cy5 molecular beacon fluorescence;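 active = inhibition above the mean of all tested compounds plus 3 SD, set per campaign, cut at about 35% in these data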;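 also: 0% = DMSO wells and 100% = thioflavine S control wells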
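Material: hepatitis C virus NS3 helicase domain fragment enzyme; measured by: Cy5 fluorescence, 0 and 60 min reads; control set: DMSO and thioflavine S; incubation: 60 min unwinding reaction at 25 °C after ATP addition; read-out basis: % inhibition from 60/0 min fluorescence ratio, DMSO 0%, thioflavine S 100%; repeats: singlicate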
Casp6 inh: inhibitors of human caspase-6. P55212. purified caspase-6, Z-VEID-R110 cleavage fluorescence. inhibition, % at 12.5 µM. 0.53% of 350,000 active. AID 686996;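 active = mean inhibition across replicates at least about 35%, with every replicate also reaching that limit, limit read from the data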;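 also: 0% = median of neutral control wells and 100% = no fluorescence left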
Target sequence (P55212 24-179 limits assumed): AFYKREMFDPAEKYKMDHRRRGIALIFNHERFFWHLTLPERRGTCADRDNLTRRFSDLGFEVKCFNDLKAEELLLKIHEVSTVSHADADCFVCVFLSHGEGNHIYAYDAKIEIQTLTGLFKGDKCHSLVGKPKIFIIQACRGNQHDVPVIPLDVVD
Target sequence (P55212 194-293 limits assumed): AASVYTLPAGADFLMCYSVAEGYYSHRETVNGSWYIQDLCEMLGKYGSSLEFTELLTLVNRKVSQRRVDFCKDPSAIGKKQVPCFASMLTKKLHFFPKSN
NSD2 HMT inh: blocks human histone methyltransferase NSD2; NSD2 peptide methylation, AlphaScreen, 120 min; inhibition, % at 12.5 µM; 0.54% of 310,000 active; AID 743445
DNMT1 block: DNMT1 (human) enzyme inhibition. inhibition (reported as % activation of signal), % at 10 µM. DNMT1 molecular beacon, Hinp1I cleavage, fluorescence. 0.83% of 360,000 active
DNMT1 interf DR: beacon fluorescence artifact, dose response counter-screen; shares compounds with DNMT1 block; molecular beacon fluorescence, spectral interference counter-screen; IC50, µM; 200 tested, under 10 active; AID 602382; call rule not given here
DNMT1 confirm: DNMT1 inhibition confirmation, single concentration. shares compounds with DNMT1 block. DNMT1 molecular beacon HinP1I cleavage, fluorescence. inhibition, % at 10 µM. 8% of 2,300 active;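 active = average inhibition of at least 30% in the single-concentration confirmation test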
Beacon interf: shows spectral interference in the DNMT1 beacon assay; shares compounds with DNMT1 block; DNMT1 molecular beacon spectral interference counterscreen, fluorescence 485/520; activation (fluorescence interference), % at 10 µM; 1% of 2,300 active;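 active = activation of at least 30% at 10 µM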;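 also: DNMT1 catalytic domain with a HinP1I cleavage step and a FAM/dabcyl DNA beacon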
* marks the source's active call; other numbers are inactive results; . = no result given. Rule as the data show it, unless noted: active = inhibition above about 50%; inactive = the rest.

SMILES	HCV NS3 hel inh	Casp6 inh	NSD2 HMT inh	DNMT1 block	DNMT1 confirm	Beacon interf	others
Cc1noc(C)c1NC(=O)Nc1ccc2c(c1)C(=O)N([C@@H](C)CO)C[C@@H](C)[C@H](CN(C)C(=O)Nc1ccc3c(c1)OCO3)OCCCC[C@@H](C)O2	.	0.2	.	.	.	.
S=c1[nH]nc(-c2cccc(Cl)c2)n1/N=C/c1ccc(-c2ccccc2Br)o1	0.2	3.8	.	62.2*	13.1	-0.3
Cc1ccccc1N(C(=O)Cc1ccsc1)C(C(=O)NC1CCCCC1)c1ccc(F)cc1 (stereo not drawn)	0.5	0.1	.	59.2*	1.2	0.9
COc1ccc(NC(=O)N(C)C[C@H]2Oc3ccc(NS(=O)(=O)c4cn(C)cn4)cc3CC(=O)N([C@H](C)CO)C[C@@H]2C)cc1	.	-1.7	.	.	.	.
CCCCCOC(=O)Cn1c(=O)oc2ccc(C)cc21	10.8	.	-1.7	72.5*	1.2	7.6
NS(=O)(=O)c1ccc(Nc2nc(-c3ccc(F)cc3)cs2)cc1	-19.5	9.7	0.7	-5.7	.	.
C/C=C/c1ccc2c(c1)O[C@@H](CN(C)Cc1ccncc1)[C@@H](C)CN([C@H](C)CO)S2(=O)=O	.	0.6	.	.	.	.
C[C@@H]1CCCCO[C@H](CN(C)CC2CCCCC2)[C@@H](C)CN([C@H](C)CO)C(=O)c2cc(NC(=O)Nc3ccc4c(c3)OCO4)ccc2O1	.	-1.1	.	.	.	.
CCOC(=O)Cc1csc(SCC(=O)Nc2sc3c(c2C(N)=O)CCC3)n1	10.2	.	2.0	95.0*	10.5	-2.6
CCCCCCc1c(C)c2ccc(OCC(=O)N[C@@H](Cc3ccccc3)C(=O)O)cc2oc1=O	-44.9	21.2	.	60.6*	3.9	-3.5
COc1ccc2c3c([nH]c2c1)[C@H](CO)N(C(=O)Nc1ccc(F)cc1)CC31CN(Cc2nccs2)C1	.	0.4	.	.	.	.
Cc1ccc(S(=O)(=O)Nc2ccc3c(c2)C(=O)N([C@@H](C)CO)C[C@@H](C)[C@H](CN(C)C(=O)CCCN(C)C)OCCCC[C@H](C)O3)cc1	.	-1.3	.	.	.	.
CCc1nc2ccc(C(=O)Nc3ccc(NC(C)=O)cc3)cc2nc1CC	-3.9	0.5	-1.0	-7.3	.	.
COc1ccc2c(c1)oc(=O)c1cc(OC)ccc12	-6.8	-2.7	.	18.4	.	.
COc1cc(/C=C(\CC(=O)O)c2nc3ccccc3s2)cc(OC)c1O	4.2	0.5	-5.5	-4.1	.	.
O=C(CCS(=O)(=O)c1ccc(Br)cc1)N1CCCCCC1	4.4	61.0*	9.8	100.2*	6.8	3.5
O=C(C[C@@H]1CC[C@@H]2[C@H](COC[C@@H](O)CN2Cc2cccc(-c3ccncc3)c2)O1)N1CCOCC1	.	4.1	.	.	.	.
C/C(=N\NS(=O)(=O)c1ccc(C)c([N+](=O)[O-])c1)c1cccs1	-8.9	2.1	3.1	-1.8	.	.
CCC1(CC)NC(=O)N(CC(=O)Nc2sc3c(c2C(N)=O)CCC3)C1=O	28.9	.	4.4	77.3*	3.7	-4.5
CO[C@@H]1CN(C)C(=O)c2ccc(NS(=O)(=O)c3cccc(F)c3)cc2OC[C@H](C)NC[C@@H]1C	.	0.4	.	.	.	.
COc1ccc2c3c(n(C)c2c1)[C@@H](CO)N(C(=O)NC(C)C)CC31CN(C(=O)NC(C)C)C1	.	3.5	.	.	.	.
Cc1cc(C(=O)N/N=C/c2ccc(-c3cccc(Cl)c3Cl)o2)n[nH]1	-2.3	.	0.3	52.3*	17.5	3.4
O=C(N/N=C/c1ccc(F)cc1)c1cc(-c2ccco2)nc2ccccc12	38.8*	.	-0.4	105.0*	47.9*	-0.7	DNMT1 interf DR=>99
CC=Cc1ccc2n(c1=O)C[C@@H]1[C@@H](CO)[C@H](C(=O)NC3CCC3)N(CCC)[C@H]21 (mixture of isomers)	.	-1.4	.	.	.	.
C[C@@H]1CCCCO[C@@H](CN(C)C(=O)c2ccccc2)[C@@H](C)CN([C@@H](C)CO)C(=O)c2cc(NC(=O)Cc3ccccc3)ccc2O1	.	-0.3	.	.	.	.
SMILES	HCV NS3 hel inh	Casp6 inh	NSD2 HMT inh	DNMT1 block	DNMT1 confirm	Beacon interf	others
CCc1nc(N)c(C#N)c(-c2ccc(OC)c(OC)c2)c1C	0.2	.	6.4	1.2	.	.
O=C(C1CCCCC1)N1CC2(C1)[C@H](c1ccccc1)[C@H](CO)N2Cc1cncnc1	.	1.9	.	.	.	.
O=C(O)CCCCN1C(=O)/C(=C\c2ccc(OCc3ccccc3)c(OCc3ccccc3)c2)SC1=S	9.4	71.8*	6.1	80.5*	14.8	-1.5
CCOC(=O)c1ccc(NC(=O)CSc2nc(C)cc(=O)[nH]2)cc1	16.7	.	.	88.1*	19.0	2.7
Cc1cc(=O)oc2c(C)c(OC(C)C(=O)NC(Cc3c[nH]c4ccc(O)cc34)C(=O)O)ccc12 (stereo not drawn)	15.7	6.0	.	85.0*	2.5	1.4
c1ccc(-c2cnn3c(-c4ccccc4)c(-c4ccccc4)nc3n2)cc1	-24.1	.	-1.8	177.5*	13.1	59.9*
O=C(N/N=C/c1ccc([N+](=O)[O-])o1)c1cc(-c2ccc(-c3ccccc3)cc2)nc2ccccc12	-8.4	2.8	.	79.1*	-0.2	2.1
CCc1cccc(CC)c1-n1c(SCC(=O)c2c(N)n(C)c(=O)n(C)c2=O)nnc1-c1cccnc1	-1.1	.	-3.7	59.5*	0.3	-3.2
O=c1/c(=C/c2ccccn2)sc2n1CN(c1ccccc1)CN=2	5.2	.	-2.8	-3.0	.	.
C=CCNC(=O)COC(=O)CCC(=O)c1cccs1	-5.2	1.2	-3.4	63.9*	3.1	1.7
CCc1c(Cl)nc(N)nc1Nc1ccccc1C	.	-4.2	-2.6	74.6*	1.3	2.2
NC(=O)c1sc2nc3c(c(-c4ccco4)c2c1N)CCCC3	10.3	8.6	5.2	-0.1	.	.
Cc1[nH]c(C)c(S(=O)(=O)N(C)Cc2ccccc2)c1C(=O)N1CCCC1	2.4	0.8	0.7	0.1	.	.
CCN(CC)c1cc(Cl)c2nonc2c1N	-1.4	4.6	8.4	-4.6	.	.
O=C(O)c1cc(-c2ccco2)nc2ccccc12	20.2	28.9	.	60.7*	0.8	-1.7
COc1ccc2c(=O)c3c(=O)n(Cc4ccco4)c(-c4ccco4)nc3oc2c1	16.8	.	7.4	86.3*	4.1	2.4
Cc1cc(C)cc(Nc2nc3c(S(=O)(=O)c4ccccc4)nnn3c3ccccc23)c1	-4.2	2.4	-1.6	53.9*	2.7	-4.0
Nc1ccc(Br)c2c1C(=O)c1ccccc1C2=O	-0.9	.	16.5	.	.	.
CCCCN(C)CCn1c(=S)[nH]c2ncccc2c1=O	0.7	.	2.2	93.6*	0.0	-1.4
c1ccc(-c2cc(-c3nnc4n3N=C(c3ccc5ccccc5c3)CS4)[nH]n2)cc1	-29.0	.	2.9	55.4*	5.5	-3.8
CC(=O)OCC(=O)C12OC(C)(C)OC1CC1C3CC=C4CC(O)CCC4(C)C3CCC12C (stereo not drawn)	.	2.8	-0.5	15.6	.	.
Cc1ccc(NC(=O)CCC(=O)OCC(=O)c2ccc(-c3ccccc3)cc2)cc1	-3.1	.	-2.2	51.2*	4.7	0.3
C[C@@H](C(=O)Nc1nccs1)N1C(=O)C2CC=CCC2C1=O (stereo partly drawn)	.	1.3	-0.8	60.1*	-1.3	4.1
COc1ccc(/C=C2\N=C(c3ccc(C)cc3)OC2=O)cc1	25.6	-0.1	0.2	4.6	.	.
